Data on 8 compounds can be found in ChEMBL document CHEMBL1138987, “Development of cyclic gamma-MSH analogues with selective hMC3R agonist and hMC3R/hMC5R antagonist activities” (J Med Chem, 2006).

Assay [1] has as its target T1, Melanocortin receptor 3 (Homo sapiens, UniProt P41968). The assay can be described thus: Activity against hMC3R transfected in HEK293 cells by intracellular cAMP accumulation. It counts as functional, cell-based. An outline of the steps:
(§1)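 HEK293 cells stably transfected with human receptor, grown to confluence in MEM with 10% FBS, seeded 48 h before assay. Cells preincubated 1 min at 37 °C in EBSS with IBMX (0.5 mM stock). Peptide added (10^-10 to 10^-5 M), 3 min at 37 °C. Stopped with ice-cold Tris/EDTA, boiled, cAMP measured by competitive binding kit. EC50 from nonlinear least-squares fit; mean of two experiments in triplicate.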

For assay [2], the target named is T1, Melanocortin receptor 3. The assay can be described thus: Inhibitory activity against hMC3R transfected in HEK293 cells. It counts as cell-based. An outline of the steps: (§2)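 Competition binding on whole HEK293 cells stably expressing the human receptor, seeded 48 h prior. Binding buffer was MEM, 25 mM HEPES pH 7.4, 0.2% BSA, 1,10-phenanthroline, leupeptin and bacitracin. Cells washed and lysed, then gamma counted. IC50 from nonlinear least-squares fit; mean of two experiments in triplicate.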

For assay [3], the target named is T2, Melanocortin receptor 5 (Homo sapiens, UniProt P33032). The assay can be described thus: Activity against hMC5R transfected in HEK293 cells by intracellular cAMP accumulation. The class given is functional, cell-based. An outline of the steps: as §1
For assay [4], the target named is T3, Melanocortin receptor 4 (Homo sapiens, UniProt P32245). The assay can be described thus: Activity against hMC4R transfected in HEK293 cells by intracellular cAMP accumulation. It counts as functional, cell-based. An outline of the steps:
as §1

The target in assay [5] is T4, Melanocyte-stimulating hormone receptor (Homo sapiens, UniProt Q01726). The assay can be described thus: Activity against hMC1R transfected in HEK293 cells by intracellular cAMP accumulation. It counts as functional, cell-based. The method in brief: as §1
Assay [6] has as its target T3, Melanocortin receptor 4. The assay can be described thus: Inhibitory activity against hMC4R transfected in HEK293 cells. The class given is cell-based. The method in brief:
as §2

Assay [7] has as its target T2, Melanocortin receptor 5. The assay can be described thus: Inhibitory activity against hMC5R transfected in HEK293 cells. It counts as cell-based. An outline of the steps: as §2
For assay [8], the target named is T4, Melanocyte-stimulating hormone receptor. The assay can be described thus: Inhibitory activity against hMC1R transfected in HEK293 cells. The class given is cell-based. The method in brief:
as §2
Target sequence in this assay (Q01726 whole entry): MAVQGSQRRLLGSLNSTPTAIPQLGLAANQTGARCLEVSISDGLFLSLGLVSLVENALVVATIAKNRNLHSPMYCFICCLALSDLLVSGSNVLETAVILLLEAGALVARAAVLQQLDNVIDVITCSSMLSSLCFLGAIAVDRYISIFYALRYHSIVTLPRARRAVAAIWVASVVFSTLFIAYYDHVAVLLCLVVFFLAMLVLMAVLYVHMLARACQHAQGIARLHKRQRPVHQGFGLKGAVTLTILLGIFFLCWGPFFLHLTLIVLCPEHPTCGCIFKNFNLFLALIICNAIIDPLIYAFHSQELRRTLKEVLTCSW

Where only a bound is given, the exact number is not on record here.

T2 sequence (P33032 whole entry): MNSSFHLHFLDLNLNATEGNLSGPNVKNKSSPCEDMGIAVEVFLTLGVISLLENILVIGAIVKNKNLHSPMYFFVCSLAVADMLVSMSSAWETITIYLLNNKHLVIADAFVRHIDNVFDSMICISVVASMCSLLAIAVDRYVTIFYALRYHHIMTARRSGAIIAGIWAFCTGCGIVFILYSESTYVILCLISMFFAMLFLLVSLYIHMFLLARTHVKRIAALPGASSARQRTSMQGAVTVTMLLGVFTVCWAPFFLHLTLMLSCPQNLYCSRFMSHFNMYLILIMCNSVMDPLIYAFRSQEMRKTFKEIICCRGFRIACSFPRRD
T1 sequence (P41968 whole entry): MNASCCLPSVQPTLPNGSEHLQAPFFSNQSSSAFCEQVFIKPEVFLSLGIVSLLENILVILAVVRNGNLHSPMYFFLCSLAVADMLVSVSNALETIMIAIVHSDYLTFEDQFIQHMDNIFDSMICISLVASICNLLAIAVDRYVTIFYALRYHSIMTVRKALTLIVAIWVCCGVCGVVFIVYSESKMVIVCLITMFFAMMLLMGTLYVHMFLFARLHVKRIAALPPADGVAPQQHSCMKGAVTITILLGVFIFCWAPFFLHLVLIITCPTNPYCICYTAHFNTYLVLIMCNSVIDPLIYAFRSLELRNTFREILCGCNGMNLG
T3 sequence (P32245 whole entry): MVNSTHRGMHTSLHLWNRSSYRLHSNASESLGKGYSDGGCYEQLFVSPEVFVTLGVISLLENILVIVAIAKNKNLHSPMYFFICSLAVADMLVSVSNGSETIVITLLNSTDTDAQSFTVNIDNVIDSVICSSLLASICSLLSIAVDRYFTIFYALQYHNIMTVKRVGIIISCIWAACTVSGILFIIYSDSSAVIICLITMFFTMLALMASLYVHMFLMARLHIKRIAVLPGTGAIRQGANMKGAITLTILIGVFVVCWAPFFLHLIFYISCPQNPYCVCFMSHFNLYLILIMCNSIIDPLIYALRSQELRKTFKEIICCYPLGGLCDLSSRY

Consider `CCCC[C@@H]1NC(=O)CC[C@@H](C(N)=O)NC(=O)[C@H](Cc2c[nH]c3ccccc23)NC(=O)[C@H](CCCN=C(N)N)NC(=O)[C@@H](Cc2ccc3ccccc3c2)NC(=O)[C@H](CCCN=C(N)N)NC1=O`, for which the EC50 at Melanocortin receptor 3 [1] was > 10 µM; on Melanocortin receptor 5 [3], > 10 µM; on Melanocortin receptor 4 [4], 0.53 µM; in assay [5], > 10 µM. For the same compound, the 50% inhibitory concentration (IC50) at Melanocortin receptor 3 [2] was 0.0026 µM; on Melanocortin receptor 4 [6], 0.077 µM; at Melanocortin receptor 5 [7] it was 0.0023 µM; in assay [8], 1.5 µM.
In the case of `CCCC[C@@H]1NC(=O)CC[C@@H](C(N)=O)NC(=O)[C@H](Cc2c[nH]c3ccccc23)NC(=O)[C@H](CCCN=C(N)N)NC(=O)[C@@H](Cc2ccc3ccccc3c2)NC(=O)[C@H](CCC(N)=O)NC1=O`, the %max on Melanocortin receptor 3 [1] is 0%; at Melanocortin receptor 5 [3] it was 0%; on Melanocortin receptor 4 [4], 50%; in assay [5], 0%. Besides, the EC50 at Melanocortin receptor 3 [1] was > 10 µM; at Melanocortin receptor 5 [3], > 10 µM; on Melanocortin receptor 4 [4] it was 0.13 µM; in assay [5], > 1 µM. In addition, the IC50 was 0.0014 µM against Melanocortin receptor 3 [2], 0.065 µM against Melanocortin receptor 4 [6], 0.0014 µM against Melanocortin receptor 5 [7] and 1 µM in assay [8].
With `CCCC[C@@H]1NC(=O)CC[C@@H](C(N)=O)NC(=O)[C@H](Cc2c[nH]c3ccccc23)NC(=O)[C@H](CCCN=C(N)N)NC(=O)[C@@H](Cc2ccc3ccccc3c2)NC(=O)[C@H](CCC(=O)O)NC1=O`, the %max at Melanocortin receptor 3 [1] is 7%; at Melanocortin receptor 5 [3], 0%; at Melanocortin receptor 4 [4], 0%; in assay [5] it was 0%. The concentration for a half-maximal effect (EC50) at Melanocortin receptor 3 [1] is 2.8 µM; on Melanocortin receptor 5 [3] it was > 10 µM; at Melanocortin receptor 4 [4], > 10 µM; in assay [5], > 10 µM. Besides, the concentration for half-maximal inhibition (IC50) was 0.14 µM against Melanocortin receptor 3 [2], 0.034 µM at Melanocortin receptor 4 [6], 0.044 µM on Melanocortin receptor 5 [7] and > 10 µM in assay [8].
As to `CCCC[C@@H]1NC(=O)CC[C@@H](C(N)=O)NC(=O)[C@H](Cc2c[nH]c3ccccc23)NC(=O)[C@H](CCCN=C(N)N)NC(=O)[C@@H](Cc2ccc3ccccc3c2)NC(=O)[C@H](C(C)C)NC1=O`, the %max was found to be 0% at Melanocortin receptor 3 [1], 0% on Melanocortin receptor 5 [3], 13% on Melanocortin receptor 4 [4] and 0% in assay [5]. The EC50 is > 10 µM on Melanocortin receptor 3 [1], > 10 µM at Melanocortin receptor 5 [3], 0.016 µM on Melanocortin receptor 4 [4] and > 10 µM in assay [5]. The Kb on Melanocortin receptor 3 [1] (read-out: pA2 (converted)) is 0.00398 µM; on Melanocortin receptor 5 [3] (read-out: pA2 (converted)) it was 0.002 µM. In addition, the IC50 came to 0.0017 µM against Melanocortin receptor 3 [2], 0.18 µM against Melanocortin receptor 4 [6], 0.0022 µM against Melanocortin receptor 5 [7] and 4 µM in assay [8].
With `CCCC[C@@H]1NC(=O)CC[C@@H](C(N)=O)NC(=O)[C@H](Cc2c[nH]c3ccccc23)NC(=O)[C@H](CCCN=C(N)N)NC(=O)[C@@H](Cc2ccccc2)NC(=O)[C@H](CCCC)NC1=O`, the %max at Melanocortin receptor 3 [1] turned out to be 27%; at Melanocortin receptor 5 [3] it was 0%; at Melanocortin receptor 4 [4], 50%; in assay [5], 0%. For the same compound, the EC50 is 0.3 µM on Melanocortin receptor 3 [1], > 10 µM on Melanocortin receptor 5 [3], > 1 µM on Melanocortin receptor 4 [4] and > 10 µM in assay [5]. The IC50 at Melanocortin receptor 3 [2] was 0.25 µM; at Melanocortin receptor 4 [6], 0.6 µM; at Melanocortin receptor 5 [7], 0.07 µM; in assay [8], > 10 µM.
Take `CCCC[C@@H]1NC(=O)CC[C@@H](C(N)=O)NC(=O)[C@H](Cc2c[nH]c3ccccc23)NC(=O)[C@H](CCCN=C(N)N)NC(=O)[C@@H](Cc2ccc3ccccc3c2)NC(=O)[C@H](CC(=O)O)NC1=O`: the EC50 (on Melanocortin receptor 3 [1]; on Melanocortin receptor 5 [3]; at Melanocortin receptor 4 [4]; in assay [5]) was > 10 µM throughout. Moreover, the IC50 is 0.82 µM on Melanocortin receptor 3 [2], 0.17 µM at Melanocortin receptor 4 [6], 0.22 µM against Melanocortin receptor 5 [7] and > 10 µM in assay [8].
With `CCCC[C@@H]1NC(=O)CC[C@@H](C(N)=O)NC(=O)[C@H](Cc2c[nH]c3ccccc23)NC(=O)[C@H](CCCN=C(N)N)NC(=O)[C@@H](Cc2ccc3ccccc3c2)NC(=O)[C@H](Cc2cnc[nH]2)NC1=O`, the EC50 (on Melanocortin receptor 3 [1]; on Melanocortin receptor 5 [3]; on Melanocortin receptor 4 [4]; in assay [5]) was > 10 µM in each case. Also, the IC50 is 0.012 µM against Melanocortin receptor 3 [2], 0.1 µM on Melanocortin receptor 4 [6], 0.0023 µM at Melanocortin receptor 5 [7] and > 10 µM in assay [8].
Turning to `CCCC[C@@H]1NC(=O)CC[C@@H](C(N)=O)NC(=O)[C@H](Cc2c[nH]c3ccccc23)NC(=O)[C@H](CCCN=C(N)N)NC(=O)[C@@H](Cc2ccccc2)NC(=O)[C@@H]2CCCN2C1=O`, the EC50 is > 10 µM at Melanocortin receptor 3 [1], 0.85 µM at Melanocortin receptor 5 [3], 10 µM at Melanocortin receptor 4 [4] and > 10 µM in assay [5]. Moreover, the 50% inhibitory concentration (IC50) at Melanocortin receptor 3 [2] was 2.7 µM; against Melanocortin receptor 4 [6] it was 2.7 µM; on Melanocortin receptor 5 [7], 0.4 µM; in assay [8], > 10 µM.
